Bioassay records: PubChem BioAssay, Broad Institute
Only some compounds are listed: those with a hit (about 2.5% of all), similar ones and a draw of the others.
N-glyco inh: blocks N-linked glycosylation in D54 reporter cells. D54 ERlucT glycosylation luciferase reporter, 24 h; percent of 100 nM tunicamycin response. reporter increase, % at 12.5 µM. 360,000 compounds, 0.23% hits. AID 588692;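 active = mean luciferase reporter signal, scaled so untreated is 0 and the glycosylation-blocking control 100, at or above a set limit in every replicate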;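 note: luciferase carries N-glycosylation sites so blocking glycosylation raises the light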
AF4-AF9 inh: MLL-AF4/AF9 protein interaction inhibition; P42568; AlphaScreen, biotin-AF4 peptide binding to FLAG-AF9; inhibition, % at 10 µM; 350,000 compounds, 0.47% hits;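 active = every replicate reaching a set inhibition limit, whatever the replicate mean, cut at about 25% in these data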
Target sequence (P42568 whole entry, looked up): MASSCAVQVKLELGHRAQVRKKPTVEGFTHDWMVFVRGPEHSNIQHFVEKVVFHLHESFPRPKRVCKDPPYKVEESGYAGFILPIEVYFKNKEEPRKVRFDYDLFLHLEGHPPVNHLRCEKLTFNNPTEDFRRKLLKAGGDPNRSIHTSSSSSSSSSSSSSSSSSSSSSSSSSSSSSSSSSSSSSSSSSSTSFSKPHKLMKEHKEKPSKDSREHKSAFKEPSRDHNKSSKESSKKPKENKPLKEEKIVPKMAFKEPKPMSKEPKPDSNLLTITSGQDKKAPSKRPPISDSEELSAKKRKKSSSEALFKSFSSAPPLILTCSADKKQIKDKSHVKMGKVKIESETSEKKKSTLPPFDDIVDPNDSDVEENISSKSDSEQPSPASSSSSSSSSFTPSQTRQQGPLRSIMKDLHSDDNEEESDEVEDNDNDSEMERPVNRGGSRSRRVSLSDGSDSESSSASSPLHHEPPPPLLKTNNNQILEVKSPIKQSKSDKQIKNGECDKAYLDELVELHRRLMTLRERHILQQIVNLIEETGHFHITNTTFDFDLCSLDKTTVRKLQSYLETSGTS
EWS-Fli inh: blocks EWS/Fli oncoprotein-driven transcription | AID 651661 | 350,000 compounds, 0.67% hits | inhibition, % at 12.6 µM | A673 NR0B1-luciferase reporter, viability-normalised;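 active = mean inhibition of at least 50% after viability correction, with every replicate also passing that limit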;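 note: firefly luciferase signal divided by Alamar Blue viability fluorescence both relative to DMSO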
PAX8 reporter: PAX8 transcriptional activity inhibition; RMG-I TPO-luciferase reporter, SteadyGlo, 24 h; inhibition, % at 12.6 µM; 360,000 compounds, 1.2% hits; AID 652154;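 active = mean replicate inhibition at least 60% with every replicate also reaching 60%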;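 note: luciferase light reporting Pax8 driven TPO promoter activity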
FN deposit inh: fibronectin deposition inhibition; AH1F fibroblasts, Alexa488-fibronectin deposition fluorescence, overnight; inhibition, % at 12.6 µM; 350,000 compounds, 0.086% hits; AID 743247;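 active = mean inhibition across replicates of 30% or more, regardless of how many single replicates reach that level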
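Test system: AH1F fibroblast monolayer depositing Alexa488-labelled fibronectin into matrix. Input: 10000 cells per well. Technique: fluorescence, ex 485 nm, em 525 nm. Buffer or medium: DMEM plus 2% serum, read in PBS. Timing: 1 h cell adhesion before compound, then overnight fibronectin incubation. Compound: single dose, pinned. Read-out basis: inhibition from reduced deposited-fibronectin fluorescence.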
HIV Env fusion: inhibitors of HIV Env-mediated cell fusion; HeLa-JRFL Env/CEM21 cell fusion, luciferase; inhibition, % at 12.3 µM; 360,000 compounds, 1.1% hits; AID 651610;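 active = mean replicate inhibition score of at least 50 and every replicate individually at or above 50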
Numbers stand for hits; . = inactive; ? = inconclusive; / = not tested or not shown; ! = a repeat was not active; [ ] = dose if it differs, or a comment.

SMILES	N-glyco inh	AF4-AF9 inh	EWS-Fli inh	PAX8 reporter	FN deposit inh	HIV Env fusion
Cc1ccc(S(=O)(=O)Nc2cccc3c2O[C@@H](CN(C)C(=O)Nc2c(C)noc2C)[C@H](C)CN([C@H](C)CO)C3=O)cc1	/	.	.	.	/	.
C[C@@H]1CN([C@H](C)CO)C(=O)c2cc(NS(=O)(=O)c3ccccc3)ccc2O[C@@H]1CN(C)CC1CCCCC1	/	.	.	.	/	.
O=C(C[C@@H]1C[C@H]2c3cc(NC(=O)C4CCOCC4)ccc3O[C@H]2[C@@H](CO)O1)NCc1ccccc1F	/	.	.	.	.	.
CN(C)c1ccc(NC(=O)Nc2nc(C(N)C3CCCCC3)cs2)cc1 (stereo not drawn)	.	57	.	.	.	.
C=CCn1c(C)nnc1SCC(=O)NC1CC1	.	.	.	.	.	61.8
O=C(C[C@H]1CC[C@H](NC(=O)C2CC2)[C@H](CO)O1)NCc1ccncc1	/	.	.	.	.	.
CCC(=O)N(C)C[C@@H]1Oc2cc(Br)ccc2S(=O)(=O)N([C@@H](C)CO)C[C@H]1C	/	.	.	/	.	.
C[C@H](CO)N1C[C@H](C)[C@H](CN(C)S(=O)(=O)c2ccc(F)cc2)Oc2cc(Br)ccc2S1(=O)=O	/	.	.	.	.	77[16.7 µM]
CN(C)CCCN1c2ccccc2Sc2ccc3ccccc3c21	.	30	.	.	.	.
C[C@@H]1CCCCO[C@H](CN(C)S(=O)(=O)c2ccc(F)cc2)[C@@H](C)CN([C@H](C)CO)C(=O)c2cc(NC(=O)Nc3ccc(C(F)(F)F)cc3)ccc2O1	.	.	.	74!	.	?
O=C(N/N=C/c1cc([N+](=O)[O-])ccc1Cl)c1cnccn1	.	.	57	.	.	.
COc1ccc(NC(=O)Nc2cccc3c2O[C@@H](CN(C)S(C)(=O)=O)[C@@H](C)CN([C@H](C)CO)C3=O)cc1	/	.	.	/	/	.
O=C(NN=C(c1ccccc1)c1ccccn1)c1ccccc1	.	.	.	77	.	.
CN=c1scc(-c2ccc(F)cc2)n1/N=C/c1ccc(O)c(O)c1	.	59	.	66	.	.
N#Cc1cccc(-c2ccc([C@@H]3[C@@H]4CN(S(=O)(=O)c5ccc(-c6ccccc6)cc5)C[C@H]3N4)cc2)c1	/	.	74	.	.	/
Cc1ccc(-c2csc(=Nc3cccnc3)n2CCCN2CCCC2=O)cc1C	.	/	/	.	.	.
CC(C)n1c(/C=C/[C@H](O)C[C@H](O)CC(=O)O)c(-c2ccc(F)cc2)c2ccccc21	103.5	/	/	/	/	/
COc1ccccc1-[n+]1c(C)cc(/C=C2\Sc3ccccc3N2C)cc1C	.	.	.	67.0	.	.
COc1ccc(/C=N/Nc2ccc(C(=O)O)cc2)cc1OC	.	.	.	.	.	.
COC(=O)CSc1ccc2nnc(-c3ccc(OC)c(OC)c3)n2n1	.	32	.	.	.	.
C[C@H]1CN([C@@H](C)CO)S(=O)(=O)c2ccc(C#CC3CC3)cc2O[C@@H]1CN(C)C(=O)C1CCCCC1	/	/	.	/	.	.
C[C@@H]1CN([C@H](C)CO)C(=O)c2cccc(NC(=O)C3CC3)c2O[C@H]1CN(C)Cc1ccc2c(c1)OCO2	/	.	.	/	/	.
O=C(CSc1nc2sc3c(c2c(=O)n1-c1ccccc1)CCCC3)NCc1ccco1	.	.	.	.	.	66
C[C@@H]1CN([C@@H](C)CO)C(=O)Cc2cc(NC(=O)C3CCCCC3)ccc2O[C@H]1CN(C)S(=O)(=O)c1ccccc1	.	.	.	.	.	63.0
CO[C@H]1CN(C)C(=O)c2ccc(NC(=O)C3CC3)cc2OC[C@H](C)N(C(=O)c2ccccc2F)C[C@@H]1C	/	.	.	.	.	.
SMILES	N-glyco inh	AF4-AF9 inh	EWS-Fli inh	PAX8 reporter	FN deposit inh	HIV Env fusion
C[C@H]1CCCCO[C@H](CN(C)Cc2ccc(Cl)c(Cl)c2)[C@@H](C)CN([C@@H](C)CO)C(=O)c2cc(NC(=O)Nc3ccc(F)cc3)ccc2O1	/	.	.	92	/	72[16.7 µM]
Nc1nc(CCl)nc(N(c2ccccc2)c2ccccc2)n1	.	.	.	99.2	.	.
Cc1ccc2nc(NC(=O)c3ccccn3)sc2c1	.	.	83.9	71.5	.	.
CC(=O)N(C)C[C@H]1Oc2ccc(NS(C)(=O)=O)cc2C(=O)N(C)C[C@H]1C	/	/	/	/	.	/
CCNC(=O)[C@@H]1[C@@H](CO)[C@@H]2Cn3c(ccc(-c4ccncc4)c3=O)[C@@H]2N1Cc1ccc2c(c1)OCO2	/	.	.	.	/	/
CCN1[C@@H]2c3ccc(-c4ccccc4)c(=O)n3C[C@H]1[C@H](CO)[C@H]2C(=O)NC1CCC1	/	.	.	.	/	/
Cc1ccc(-c2csc3ncnc(SCC(=O)Nc4nnc(C)s4)c23)cc1	.	/	/	.	/	.
Cc1ccc(S(=O)(=O)N(C)C[C@@H]2Oc3cc(Br)ccc3S(=O)(=O)N([C@H](C)CO)C[C@@H]2C)cc1	/	.	.	.	/	63[16.7 µM]
C[C@H](CO)N1C[C@H](C)[C@@H](CN(C)S(=O)(=O)c2ccc(F)cc2)Oc2cc(Br)ccc2S1(=O)=O	/	.	.	.	.	.
C[C@@H]1CN([C@@H](C)CO)C(=O)c2cc(NS(=O)(=O)c3ccccc3)ccc2O[C@@H](C)CCCCO[C@H]1CN(C)S(=O)(=O)c1ccc(Cl)cc1	/	.	.	.	.	/
COCCCn1c(SCc2ccc(OC)cc2)nc2cc(OC)c(OC)cc2c1=N	.	/	/	/	/	57
Cc1c(C(=O)OC2CCCC2)[nH]c2c1C(=O)CC(c1ccco1)C2 (stereo not drawn)	.	.	.	76	.	.
CN1C(=O)c2cc(NC(=O)Cc3cccs3)ccc2OC[C@@H]2O[C@@H](CC(=O)NCc3ccc(-c4ccccc4)cc3)CC[C@H]21	/	/	71	66	/	.
Cc1ccc(S(=O)(=O)N(C)C[C@@H]2Oc3c(NS(=O)(=O)c4ccccc4)cccc3C(=O)N([C@@H](C)CO)C[C@@H]2C)cc1	/	.	.	/	/	.
C[C@H](CO)N1C[C@H](C)[C@@H](CN(C)S(=O)(=O)c2ccc(Cl)cc2)Oc2ccc(N(C)C)cc2CC1=O	/	.	.	.	/	/
CN(CC(=O)NC(=O)Nc1ccccc1F)Cc1ccccc1F	.	.	.	.	.	65.6
Cc1noc(C)c1NC(=O)Nc1cccc2c1O[C@H](CN(C)S(=O)(=O)c1cn(C)cn1)[C@H](C)CN([C@@H](C)CO)C2=O	/	.	.	/	.	/
COc1ccc(OCC(O)CNC(C)c2ccccc2)cc1 (stereo not drawn)	.	.	.	.	.	.
O=C(O)c1ccc(NC2=C(Cl)C(=O)c3ccccc3C2=O)cc1	.	.	?	83	.	.
CC(C)c1cn(CC[C@@H]2CC[C@@H](NC(=O)C3CCOCC3)[C@@H](CO)O2)nn1	/	.	/	.	/	/
CC(C)Oc1ccc(C(CCNCc2ccc(O)cc2)c2ccccc2)cc1 (stereo not drawn)	.	.	?	.	.	.
